Holding throughout (type): ADME
Data set [1] deals with T1, Cytochrome P450 2E1 (Homo sapiens, UniProt P05181). As to the kind of experiment: Drug metabolism in human liver microsomes assessed as CYP2E1-mediated nicotinamide N-oxide formation at 3 mM after 30 mins by HPLC analysis. As to conditions: 0.5 h, 3000 µM. The method in brief: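 Pooled human liver microsomes at 1 mg/ml in 0.1 M NaH2PO4, pH 7.4, with 1mM NADPH were preincubated 2 min at 37°C. NAM was added at varied concentrations and run 30 min, then stopped with ice-cold methanol. N-oxide was measured by HILIC HPLC with UV at 254 nm against a standard curve. Km and Vmax came from a Michaelis-Menten nonlinear fit. Triplicates.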
T1 sequence (P05181 whole entry): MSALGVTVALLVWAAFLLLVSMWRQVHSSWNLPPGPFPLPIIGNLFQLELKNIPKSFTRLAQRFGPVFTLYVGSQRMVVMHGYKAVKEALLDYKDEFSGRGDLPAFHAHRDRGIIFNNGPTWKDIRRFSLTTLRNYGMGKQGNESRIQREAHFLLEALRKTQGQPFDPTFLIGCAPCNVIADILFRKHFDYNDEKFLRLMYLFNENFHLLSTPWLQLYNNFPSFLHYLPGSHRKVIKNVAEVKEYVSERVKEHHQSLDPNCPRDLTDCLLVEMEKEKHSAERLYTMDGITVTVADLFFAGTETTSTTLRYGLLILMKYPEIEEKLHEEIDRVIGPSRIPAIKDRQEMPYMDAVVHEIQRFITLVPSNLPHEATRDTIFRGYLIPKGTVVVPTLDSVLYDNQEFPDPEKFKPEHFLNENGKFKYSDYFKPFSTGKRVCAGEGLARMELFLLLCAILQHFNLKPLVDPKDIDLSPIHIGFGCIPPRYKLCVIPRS
(Liver microsomes are a subcellular fraction often used to study metabolism.)

Data set [2] deals with T1, Cytochrome P450 2E1. As to the kind of experiment: Drug metabolism in human liver microsomes assessed as CYP2E1-mediated nicotinamide N-oxide formation preincubated for 5 mins at 45 degC after 30 mins by HPLC analysis in absence of NADPH. As to conditions: 0.5 h. Put shortly:
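Before assay, HLM were heated 5 min at 45°C with or without NADPH. Incubation then ran with 2 mM NAM for 30 min in pH 7.4 phosphate buffer. NAM N-oxide was quantified by HILIC HPLC (UV 254 nm) from a standard curve. Triplicate determinations, t-test.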

Data set [3] concerns the target T2, Flavin-containing monooxygenase 3 (Homo sapiens, UniProt P31513).
T2 sequence (P31513 whole entry): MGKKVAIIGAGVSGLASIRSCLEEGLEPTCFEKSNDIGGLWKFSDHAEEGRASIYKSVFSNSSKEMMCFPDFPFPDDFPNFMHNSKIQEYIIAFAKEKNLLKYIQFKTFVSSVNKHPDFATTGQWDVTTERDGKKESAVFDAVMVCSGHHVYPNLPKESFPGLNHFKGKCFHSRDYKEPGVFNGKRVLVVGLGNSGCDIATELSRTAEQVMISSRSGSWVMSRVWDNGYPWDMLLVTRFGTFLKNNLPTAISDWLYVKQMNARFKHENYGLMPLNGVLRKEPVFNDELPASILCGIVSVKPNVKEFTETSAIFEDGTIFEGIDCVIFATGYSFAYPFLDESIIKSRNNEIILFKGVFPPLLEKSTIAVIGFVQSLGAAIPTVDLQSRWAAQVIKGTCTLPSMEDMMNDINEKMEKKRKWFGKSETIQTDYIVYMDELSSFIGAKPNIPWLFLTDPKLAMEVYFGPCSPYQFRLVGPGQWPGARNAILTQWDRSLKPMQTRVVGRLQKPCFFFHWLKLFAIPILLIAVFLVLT
As to the kind of experiment: Drug metabolism in insect microsomes assessed as FMO3 (unknown origin)-mediated nicotinamide N-oxide formation after 30 mins by HPLC analysis. The note with it: 0.5 h.

Data set [4] concerns the target T1, Cytochrome P450 2E1. The data set is described as follows: Drug metabolism in human liver microsomes assessed as diethyldithiocarbamate-mediated reduction of CYP2E1-mediated nicotinamide N-oxide formation at 2 mM by HPLC analysis relative to control. As to conditions: 2000 µM. Put shortly: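 Microsomes (1 mg/ml HLM, 1mM NADPH, pH 7.4) were preincubated 30 min with 100 μM diethyldithiocarbamate (final 0.1% methanol). Then 2 mM NAM was added for 30 min at 37°C. N-oxide was quantified by HILIC HPLC at 254 nm versus control. Triplicate means, t-test.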

The target of data set [5] is T3, Cytochrome P450 2A6 (Homo sapiens, UniProt P11509).
T3 sequence (P11509 whole entry): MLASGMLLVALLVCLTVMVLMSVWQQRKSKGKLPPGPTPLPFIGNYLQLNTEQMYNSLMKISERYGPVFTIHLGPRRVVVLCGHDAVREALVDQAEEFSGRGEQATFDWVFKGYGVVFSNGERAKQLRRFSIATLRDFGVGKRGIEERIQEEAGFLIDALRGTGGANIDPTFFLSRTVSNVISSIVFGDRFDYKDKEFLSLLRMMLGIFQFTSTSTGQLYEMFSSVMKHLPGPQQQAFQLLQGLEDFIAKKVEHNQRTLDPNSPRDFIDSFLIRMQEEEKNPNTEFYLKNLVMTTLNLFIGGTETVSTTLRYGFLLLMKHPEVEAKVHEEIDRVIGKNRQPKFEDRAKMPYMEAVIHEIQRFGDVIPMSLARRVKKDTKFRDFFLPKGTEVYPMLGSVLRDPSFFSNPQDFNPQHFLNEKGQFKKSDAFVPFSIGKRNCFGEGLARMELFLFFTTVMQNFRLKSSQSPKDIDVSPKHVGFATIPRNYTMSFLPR
As to the kind of experiment: Drug metabolism in human liver microsomes assessed as CYP2A6-mediated nicotinamide N-oxide formation by HPLC analysis.

Data set [6] deals with T4, Cytochrome P450 2B6 (Homo sapiens, UniProt P20813).
T4 sequence (P20813 whole entry): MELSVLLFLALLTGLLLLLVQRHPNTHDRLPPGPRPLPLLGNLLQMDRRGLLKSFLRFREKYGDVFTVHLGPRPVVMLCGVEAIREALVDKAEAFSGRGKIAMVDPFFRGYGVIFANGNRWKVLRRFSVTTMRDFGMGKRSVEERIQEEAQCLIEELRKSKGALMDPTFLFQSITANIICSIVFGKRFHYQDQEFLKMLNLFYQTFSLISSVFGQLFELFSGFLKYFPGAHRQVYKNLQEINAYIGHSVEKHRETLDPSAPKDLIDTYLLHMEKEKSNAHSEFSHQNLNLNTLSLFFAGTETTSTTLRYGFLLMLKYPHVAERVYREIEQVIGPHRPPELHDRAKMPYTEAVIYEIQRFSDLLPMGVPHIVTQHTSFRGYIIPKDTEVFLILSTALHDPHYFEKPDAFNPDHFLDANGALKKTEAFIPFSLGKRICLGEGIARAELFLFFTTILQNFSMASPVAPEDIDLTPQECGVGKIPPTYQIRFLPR
As to the kind of experiment: Drug metabolism in human liver microsomes assessed as CYP2B6-mediated nicotinamide N-oxide formation by HPLC analysis.

The target of data set [7] is T1, Cytochrome P450 2E1. As to the kind of experiment: Drug metabolism in human liver microsomes assessed as chlorzoxazone-mediated reduction of CYP2E1-mediated nicotinamide N-oxide formation at 2 mM by HPLC analysis relative to control. The note with it: 2000 µM. Put shortly: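 Human liver microsomes (1 mg/ml, 1mM NADPH, pH 7.4) were incubated with 2 mM NAM plus 100 μM chlorzoxazone (final 1% acetonitrile) for 30 min at 37°C. Methanol quench, then HILIC HPLC, UV 254 nm. Compared against solvent control; triplicates, t-test.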

Data set [8] concerns the target T1, Cytochrome P450 2E1. As to the kind of experiment: Drug metabolism in human liver microsomes assessed as antibody-mediated reduction in CYP2E1-mediated nicotinamide N-oxide formation at 2 mM by HPLC analysis relative to control. As to conditions: 2000 µM. Details: scale not given: the % may be the effect or the level left. Put shortly: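 HLM (1 mg/ml, pH 7.4 phosphate, 1mM NADPH) were preincubated 5 min at 37°C with 15 microgram anti-CYP2E1 or control mouse antibody. Control antibody was dialysed against Tris to remove azide. Then 2 mM NAM was added for 30 min. HPLC-UV 254 nm quantitation was expressed against the control antibody. Triplicates.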

Data set [9] concerns the target T1, Cytochrome P450 2E1. As to the kind of experiment: Drug metabolism in insect microsomes assessed as CYP2E1 (unknown origin)-mediated nicotinamide N-oxide formation after 30 mins by HPLC analysis. As to conditions: 0.5 h. Put shortly: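 Insect cell microsomes overexpressing CYP2E1 were diluted 4-fold with control insect microsomes. Otherwise run as for HLM: pH 7.4 phosphate, 1mM NADPH, 37°C, 30 min, across a range of NAM concentrations. Methanol stop, HILIC HPLC with UV at 254 nm. Triplicates.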

These results are taken from ChEMBL document CHEMBL3525986, “Nicotinamide N-oxidation by CYP2E1 in human liver microsomes” (Drug Metab Dispos, 2013).

Consider `NC(=O)c1cccnc1` [NIACINAMIDE], for which the Drug metabolism result is on record as “metabolite_detected” in data set [1]; “metabolite_detected” in [2]; “metabolite_not_detected” in data set [3]; “metabolite_not_detected” in data set [5]; “metabolite_not_detected” in [6]; “Dose-dependent effect” in data set [9]. The “fold change (FC)” value in data set [4] is recorded as 8; in data set [7], over 5. In addition, the Activity in [8] is recorded as under 8%.
